Results published in article PMC3355950 (The Journal of Neuroscience, 2012).

How the values were obtained:
Assay in all cases: Two-electrode voltage-clamp recordings, Xenopus oocytes
Type in all cases: cell-based
GluN1/GluN2A V783L = GluN1/GluN2A V783L (Rattus norvegicus, UniProt P35439+Q00959, V783L)
GluN1/GluN2A M788A = GluN1/GluN2A M788A (Rattus norvegicus, UniProt P35439+Q00959, M788A); conditions: 100 μM glutamate + 3 μM glycine
GluN1/GluN2A L779A = GluN1/GluN2A L779A (Rattus norvegicus, UniProt P35439+Q00959, L779A); conditions: 100 μM glutamate + 3 μM glycine
GluN1/2A-ΔATD = GluN1/2A-ΔATD (Rattus norvegicus, UniProt P35439+Q00959); conditions: 100 μM glutamate plus 30 μM glycine; vs GluN1/GluN2A
GluN1/GluN2A G786A = GluN1/GluN2A G786A (Rattus norvegicus, UniProt P35439+Q00959, G786A); conditions: 100 μM glutamate + 3 μM glycine
GluN1/GluN2A V783T = GluN1/GluN2A V783T (Rattus norvegicus, UniProt P35439+Q00959, V783T); conditions: 100 μM glutamate + 3 μM glycine
GluN1/GluN2B = GluN1/GluN2B (Rattus norvegicus, UniProt P35439+Q00960); conditions: 100 μM glutamate + 3 μM glycine; N.E. = no effect at 10 μM TCN-201
GluN1/GluN2A Q781A = GluN1/GluN2A Q781A (Rattus norvegicus, UniProt P35439+Q00959, Q781A); conditions: 100 μM glutamate + 3 μM glycine
GluN1/GluN2A V783A = GluN1/GluN2A V783A (Rattus norvegicus, UniProt P35439+Q00959, V783A); conditions: 100 μM glutamate + 3 μM glycine
GluN1/GluN2A P527A = GluN1/GluN2A P527A (Rattus norvegicus, UniProt P35439+Q00959, P527A); conditions: 100 μM glutamate + 3 μM glycine
GluN1/GluN2B F784V = GluN1/GluN2B F784V (Rattus norvegicus, UniProt P35439+Q00960, F784V)
GluN1/GluN2A V783D = GluN1/GluN2A V783D (Rattus norvegicus, UniProt P35439+Q00959, V783D); conditions: 100 μM glutamate + 3 μM glycine
[1] = molecular target: GluN1 I519A co-expressed with GluN2A (Rattus norvegicus, UniProt P35439+Q00959, I519A); conditions: 100 μM glutamate + 3 μM glycine
[2] = molecular target: GluN1-1b/GluN2A receptors (Rattus norvegicus, UniProt P35439+Q00959); conditions: 3 μM TCN-201, 30 μM glycine; contains exon 5
In short: (§1)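 Xenopus laevis oocytes (female) were injected with in vitro transcribed cRNA and recorded by two-electrode voltage clamp 3–4 d after injection at 23°C, holding at −40 mV. Voltage and current electrodes held 0.3 and 3.0 M KCl.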

GluN1/GluN2A V783W = GluN1/GluN2A V783W (Rattus norvegicus, UniProt P35439+Q00959, V783W); conditions: 100 μM glutamate + 3 μM glycine
GluN1/2D-(2A S1) = GluN1/2D-(2A S1) (Rattus norvegicus, UniProt P35439+Q62645, A432V/A445I/A493S/A563S/D455N/D515N/D531V/DELINS461-477KFVKINNSTNEGMNV/F526V/G450E/G497K/G516N/H494R/I448L/I453V/I496V/I514V/I534V/I546V/P444D/R437A/R479K/R491K/S449T/S456T/S499T/T430S/V431I); conditions: 100 μM glutamate + 3 μM glycine; N.E. = no effect at 10 μM TCN-201
In short: (§2)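 cRNA from linearized constructs injected into female Xenopus laevis oocytes. Two-electrode voltage clamp done 3–4 d later at 23°C, holding at −40 mV, in 90 NaCl, 1 KCl, 10 HEPES, 0.5 BaCl₂, 0.01 EDTA (mM), pH 7.4. […] Max inhibition is (control − residual at saturating compound)/control.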

GluN1/2A-(2D M1M2M3) = GluN1/2A-(2D M1M2M3) (Rattus norvegicus, UniProt P35439+Q00959, A555P/A572T/A593R/A604S/F553Y/F579L/F658Y/G610A/H595G/I567T/I571V/K590T/K623R/L565C/N587S/P597S/Q620E/S556A/S569V/S598T/S632L/V575I); conditions: 100 μM glutamate plus 30 μM glycine; vs GluN1/GluN2A
GluN1/2D-(2A S2) = GluN1/2D-(2A S2) (Rattus norvegicus, UniProt P35439+Q62645, A747T/D725Y/D811G/E700D/E740D/H791Q/I813M/K706R/K717R/K766R/K779Y/L705F/L808V/M763K/M815E/P736R/P799Q/Q699H/Q701Y/Q744S/R693K/R737G/R765G/R795P/R818T/S688T/S721N/S728Q/S822T/T686Q/T743V/T783S/V731T/V780I/Y702S/Y733F); conditions: 100 μM glutamate + 3 μM glycine
In short: as §2

GluA1 AMPA receptors = GluA1 AMPA receptors (Rattus norvegicus, UniProt P19490); conditions: 10 μM TCN-201
In short: as §1

GluN1/GluN2A G786D = GluN1/GluN2A G786D (Rattus norvegicus, UniProt P35439+Q00959, G786D); conditions: 100 μM glutamate + 3 μM glycine
GluN1/GluN2A E790M = GluN1/GluN2A E790M (Rattus norvegicus, UniProt P35439+Q00959, E790M); conditions: 100 μM glutamate + 3 μM glycine

GluN1/GluN2B F784V, sequence (Q00960 27-1482 F784V, other chains not shown): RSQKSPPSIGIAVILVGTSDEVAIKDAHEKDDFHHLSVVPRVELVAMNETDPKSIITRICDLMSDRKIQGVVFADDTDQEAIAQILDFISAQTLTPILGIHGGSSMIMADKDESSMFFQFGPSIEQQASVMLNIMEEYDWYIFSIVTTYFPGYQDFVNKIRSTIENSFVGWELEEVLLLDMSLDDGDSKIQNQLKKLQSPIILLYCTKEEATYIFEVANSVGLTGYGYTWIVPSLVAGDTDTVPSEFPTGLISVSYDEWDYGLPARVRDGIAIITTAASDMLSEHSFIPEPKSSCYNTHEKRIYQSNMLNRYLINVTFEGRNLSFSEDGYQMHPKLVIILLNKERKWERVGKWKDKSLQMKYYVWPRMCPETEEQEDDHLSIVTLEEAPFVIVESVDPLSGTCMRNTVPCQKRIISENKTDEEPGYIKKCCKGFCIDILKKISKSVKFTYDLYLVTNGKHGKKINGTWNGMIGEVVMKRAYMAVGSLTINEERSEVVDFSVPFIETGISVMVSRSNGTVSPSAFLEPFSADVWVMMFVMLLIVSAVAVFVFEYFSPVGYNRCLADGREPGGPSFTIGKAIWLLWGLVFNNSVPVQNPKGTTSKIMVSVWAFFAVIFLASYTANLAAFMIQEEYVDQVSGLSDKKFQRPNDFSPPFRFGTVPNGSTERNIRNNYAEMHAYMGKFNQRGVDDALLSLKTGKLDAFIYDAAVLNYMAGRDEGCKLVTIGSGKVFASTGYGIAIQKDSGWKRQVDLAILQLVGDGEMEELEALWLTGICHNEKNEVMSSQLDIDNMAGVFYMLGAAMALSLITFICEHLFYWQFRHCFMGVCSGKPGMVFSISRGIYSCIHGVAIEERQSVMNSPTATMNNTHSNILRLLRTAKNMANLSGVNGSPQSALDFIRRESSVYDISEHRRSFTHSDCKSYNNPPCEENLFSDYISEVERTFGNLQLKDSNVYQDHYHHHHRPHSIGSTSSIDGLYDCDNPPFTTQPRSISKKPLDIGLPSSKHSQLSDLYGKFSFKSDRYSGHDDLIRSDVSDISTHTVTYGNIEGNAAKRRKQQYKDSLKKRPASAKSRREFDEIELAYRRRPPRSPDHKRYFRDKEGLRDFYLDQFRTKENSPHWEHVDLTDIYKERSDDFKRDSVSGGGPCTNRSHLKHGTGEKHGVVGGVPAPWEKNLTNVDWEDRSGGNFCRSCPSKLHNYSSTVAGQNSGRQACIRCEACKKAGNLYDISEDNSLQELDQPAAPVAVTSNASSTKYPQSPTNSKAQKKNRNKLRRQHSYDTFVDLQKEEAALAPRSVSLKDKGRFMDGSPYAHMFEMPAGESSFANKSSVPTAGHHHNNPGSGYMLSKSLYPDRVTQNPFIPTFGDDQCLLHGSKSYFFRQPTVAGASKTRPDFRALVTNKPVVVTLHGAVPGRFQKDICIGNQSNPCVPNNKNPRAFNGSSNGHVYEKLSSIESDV
GluN1/GluN2B, sequence (Q00960 27-1482, other chains not shown): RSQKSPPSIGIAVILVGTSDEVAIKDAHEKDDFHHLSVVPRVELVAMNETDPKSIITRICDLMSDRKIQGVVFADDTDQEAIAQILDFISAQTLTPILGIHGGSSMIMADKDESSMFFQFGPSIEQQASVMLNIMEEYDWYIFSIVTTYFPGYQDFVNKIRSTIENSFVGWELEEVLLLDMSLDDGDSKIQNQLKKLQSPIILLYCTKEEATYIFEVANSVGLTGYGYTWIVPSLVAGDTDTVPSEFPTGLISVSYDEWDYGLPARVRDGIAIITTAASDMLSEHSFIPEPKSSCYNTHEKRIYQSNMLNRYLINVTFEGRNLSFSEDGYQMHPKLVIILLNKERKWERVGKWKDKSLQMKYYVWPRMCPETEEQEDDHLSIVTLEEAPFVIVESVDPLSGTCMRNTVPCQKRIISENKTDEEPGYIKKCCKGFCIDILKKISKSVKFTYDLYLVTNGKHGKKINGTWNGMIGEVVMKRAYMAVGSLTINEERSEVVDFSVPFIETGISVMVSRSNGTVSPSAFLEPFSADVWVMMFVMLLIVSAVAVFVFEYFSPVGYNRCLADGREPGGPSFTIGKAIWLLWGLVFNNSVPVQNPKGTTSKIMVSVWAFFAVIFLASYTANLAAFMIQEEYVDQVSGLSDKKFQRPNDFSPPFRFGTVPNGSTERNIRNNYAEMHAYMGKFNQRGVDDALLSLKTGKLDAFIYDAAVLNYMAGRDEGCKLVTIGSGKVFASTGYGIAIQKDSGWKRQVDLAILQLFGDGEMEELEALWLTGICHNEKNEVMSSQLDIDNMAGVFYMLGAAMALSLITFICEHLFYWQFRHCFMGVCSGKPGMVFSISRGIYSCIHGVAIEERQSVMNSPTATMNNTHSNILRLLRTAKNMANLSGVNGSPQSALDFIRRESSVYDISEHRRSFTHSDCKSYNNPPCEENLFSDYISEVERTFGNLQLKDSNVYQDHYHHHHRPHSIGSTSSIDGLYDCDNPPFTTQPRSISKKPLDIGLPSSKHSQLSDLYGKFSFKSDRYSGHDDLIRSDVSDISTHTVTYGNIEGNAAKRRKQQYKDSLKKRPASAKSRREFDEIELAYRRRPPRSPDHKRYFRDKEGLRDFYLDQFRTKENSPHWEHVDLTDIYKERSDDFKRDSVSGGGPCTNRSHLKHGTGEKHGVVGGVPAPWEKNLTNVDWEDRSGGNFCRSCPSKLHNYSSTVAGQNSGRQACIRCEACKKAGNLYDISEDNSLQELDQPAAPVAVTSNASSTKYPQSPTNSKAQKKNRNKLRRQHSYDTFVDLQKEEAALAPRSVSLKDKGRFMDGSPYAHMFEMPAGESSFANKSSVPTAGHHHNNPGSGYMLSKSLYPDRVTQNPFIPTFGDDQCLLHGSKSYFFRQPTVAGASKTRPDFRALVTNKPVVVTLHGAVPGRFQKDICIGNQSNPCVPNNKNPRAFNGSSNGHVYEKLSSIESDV
GluA1 AMPA receptors, sequence (P19490 19-907): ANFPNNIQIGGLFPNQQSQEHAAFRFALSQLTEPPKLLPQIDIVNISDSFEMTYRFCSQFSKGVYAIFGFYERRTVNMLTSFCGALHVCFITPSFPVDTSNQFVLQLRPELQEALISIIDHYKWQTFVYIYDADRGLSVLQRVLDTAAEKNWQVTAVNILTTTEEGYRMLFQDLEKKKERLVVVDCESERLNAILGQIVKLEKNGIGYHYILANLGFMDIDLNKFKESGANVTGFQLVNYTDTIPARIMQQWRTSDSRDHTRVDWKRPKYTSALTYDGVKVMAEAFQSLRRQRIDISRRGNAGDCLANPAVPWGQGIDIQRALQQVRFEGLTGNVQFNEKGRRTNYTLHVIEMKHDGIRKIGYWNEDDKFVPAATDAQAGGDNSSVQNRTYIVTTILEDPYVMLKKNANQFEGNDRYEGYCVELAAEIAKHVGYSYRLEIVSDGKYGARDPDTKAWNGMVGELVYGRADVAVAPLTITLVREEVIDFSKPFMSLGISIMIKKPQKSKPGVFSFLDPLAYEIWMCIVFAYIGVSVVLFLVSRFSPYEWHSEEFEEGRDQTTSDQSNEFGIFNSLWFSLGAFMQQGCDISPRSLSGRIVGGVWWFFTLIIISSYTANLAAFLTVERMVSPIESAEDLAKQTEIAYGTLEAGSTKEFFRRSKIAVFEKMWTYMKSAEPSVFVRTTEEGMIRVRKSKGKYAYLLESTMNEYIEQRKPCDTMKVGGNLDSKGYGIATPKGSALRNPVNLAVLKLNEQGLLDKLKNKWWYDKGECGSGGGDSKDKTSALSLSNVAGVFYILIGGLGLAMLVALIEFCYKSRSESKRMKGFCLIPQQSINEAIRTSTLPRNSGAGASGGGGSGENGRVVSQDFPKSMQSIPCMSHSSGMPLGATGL

Kb (GluN1/GluN2A V783L): 2140 nM
TCN-201 activity Max. % inhibition (GluN1/GluN2A M788A): 90 ± 3%
TCN-201 activity nH (GluN1/GluN2A M788A): 1.4
TCN-201 activity Max. % inhibition (GluN1/GluN2A L779A): 88 ± 5%
TCN-201 activity nH (GluN1/GluN2A L779A): 1.3
Inhibition by 3 μM TCN-201 (GluN1/2A-ΔATD): did not reduce inhibition
TCN-201 activity Max. % inhibition (GluN1/GluN2A G786A): 87 ± 3%
TCN-201 activity nH (GluN1/GluN2A G786A): 1.8
TCN-201 activity Max. % inhibition (GluN1/GluN2A V783T): 91 ± 1%
TCN-201 activity nH (GluN1/GluN2A V783T): 1.5
TCN-201 activity IC50 (GluN1/GluN2B): did not inhibit and N.E.
TCN-201 activity Max. % inhibition (GluN1/GluN2A Q781A): 94 ± 2%
TCN-201 activity nH (GluN1/GluN2A Q781A): 1.9
TCN-201 activity Max. % inhibition (GluN1/GluN2A V783A): 91 ± 2%
TCN-201 activity nH (GluN1/GluN2A V783A): 1.1
TCN-201 activity Max. % inhibition (GluN1/GluN2A P527A): 91 ± 3%
TCN-201 activity nH (GluN1/GluN2A P527A): 1.4
Kb (GluN1/GluN2B F784V): 1380 nM
TCN-201 activity nH (GluN1/GluN2B F784V; 100 μM glutamate + 3 μM glycine): 1.2
TCN-201 activity Max. % inhibition (GluN1/GluN2A V783D): 92 ± 2%
TCN-201 activity nH (GluN1/GluN2A V783D): 1.2
TCN-201 activity Max. % inhibition [1]: 80 ± 2%
TCN-201 activity nH [1]: 1.9
Response, % of control [2]: 49 ± 2 % of control
TCN-201 activity Max. % inhibition (GluN1/GluN2A V783W): 95 ± 2%
TCN-201 activity nH (GluN1/GluN2A V783W): 1.0
Inhibition by 3 μM TCN-201 (GluN1/2A-(2D M1M2M3)): did not reduce inhibition
TCN-201 activity Max. % inhibition (GluN1/2D-(2A S2)): 91 ± 4%
TCN-201 activity nH (GluN1/2D-(2A S2)): 2.1
Effect on responses activated by 100 μM glutamate (GluA1 AMPA receptors): did not affect responses
TCN-201 activity Max. % inhibition (GluN1/GluN2A G786D): 82 ± 3%
TCN-201 activity nH (GluN1/GluN2A G786D): 1.7
TCN-201 activity Max. % inhibition (GluN1/GluN2A E790M): 90 ± 3%
TCN-201 activity nH (GluN1/GluN2A E790M): 1.4
SMILES: O=C(NNC(=O)c1ccc(CNS(=O)(=O)c2ccc(F)c(Cl)c2)cc1)c1ccccc1 [TCN-201, 3-chloro-4-fluoro-N-[(4-[(2-(phenylcarbonyl)hydrazino)carbonyl]phenyl)methyl]-benzenesulfonamide]
TCN-201 activity IC50 (GluN1/2D-(2A S1)): did not introduce TCN-201 sensitivity and N.E.
